Compound activity from PubChem BioAssay.
In the library only some 5% were active in any assay of this set; here they are far more common.
T cruzi inh = T. cruzi replication inhibition. T. cruzi beta-gal in NIH3T3, luminescence, 90 h. inhibition, % (no concentration beside the values). actives 1.4% (n = 300,000). AID 1885;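 active means mean inhibition across valid replicates above about 55%, limit read from the data; inconclusive means mean below that limit but half or more replicates reach it; inactive means mean below it, under half of replicates reach it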;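 further: signal also drops with host cell toxicity which is not excluded here; higher percent means less beta-gal luminescence so fewer parasites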
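System: Mouse NIH/3T3 fibroblasts infected with β-gal-expressing T. cruzi Tulahuen C4 | Quantity: NIH/3T3 cells, 5,000 per well | Reagent: 5000 reporter trypomastigotes per well | Dosing: Compound pinned at 50 nL/well, DMSO | Schedule: 3 h host attachment, then at least 90 h co-culture | Detection: GalScreen luminescence, 60 min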
Beta apoptosis = beta cell apoptosis inhibition. INS-1E cytokine-induced death, ATP luminescence, 48 h; percent of positive-control rescue, neutral wells zero. protection from apoptosis, % (concentration not given with the values). actives 0.8% (n = 300,000). AID 435005;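 active means Every replicate reaches about 75%, or at least half do and their mean reaches it too, limit read from the data; inconclusive means At least half of replicates reach the limit but their mean does not; inactive means Under half of replicates reach the limit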;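 further: higher means more ATP so stronger rescue from cytokine killing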
Mdm2-MdmX inh = disrupts the human Mdm2-MdmX interaction. AID 485346. actives 3% (n = 330,000). inhibition, % at 8 µM. SaOS-2 split-luciferase Mdm2/MdmX complementation, luminescence;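 active means inhibition of at least 50% at 8 µM in the primary screen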
Target sequence (O15151 whole entry, looked up): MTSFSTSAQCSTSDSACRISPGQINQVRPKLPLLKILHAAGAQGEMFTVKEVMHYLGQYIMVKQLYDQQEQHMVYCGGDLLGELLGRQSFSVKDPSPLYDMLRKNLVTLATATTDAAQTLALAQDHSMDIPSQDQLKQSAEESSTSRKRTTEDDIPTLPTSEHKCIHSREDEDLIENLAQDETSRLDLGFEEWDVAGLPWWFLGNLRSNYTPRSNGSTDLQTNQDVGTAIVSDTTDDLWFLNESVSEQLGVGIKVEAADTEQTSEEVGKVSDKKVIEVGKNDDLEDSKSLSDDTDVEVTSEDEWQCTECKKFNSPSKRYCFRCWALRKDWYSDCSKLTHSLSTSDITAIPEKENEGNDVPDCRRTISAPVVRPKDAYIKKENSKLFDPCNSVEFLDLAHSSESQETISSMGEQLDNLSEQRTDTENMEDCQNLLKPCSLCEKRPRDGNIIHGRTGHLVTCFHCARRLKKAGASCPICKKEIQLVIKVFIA
Target sequence (Q00987 whole entry, looked up): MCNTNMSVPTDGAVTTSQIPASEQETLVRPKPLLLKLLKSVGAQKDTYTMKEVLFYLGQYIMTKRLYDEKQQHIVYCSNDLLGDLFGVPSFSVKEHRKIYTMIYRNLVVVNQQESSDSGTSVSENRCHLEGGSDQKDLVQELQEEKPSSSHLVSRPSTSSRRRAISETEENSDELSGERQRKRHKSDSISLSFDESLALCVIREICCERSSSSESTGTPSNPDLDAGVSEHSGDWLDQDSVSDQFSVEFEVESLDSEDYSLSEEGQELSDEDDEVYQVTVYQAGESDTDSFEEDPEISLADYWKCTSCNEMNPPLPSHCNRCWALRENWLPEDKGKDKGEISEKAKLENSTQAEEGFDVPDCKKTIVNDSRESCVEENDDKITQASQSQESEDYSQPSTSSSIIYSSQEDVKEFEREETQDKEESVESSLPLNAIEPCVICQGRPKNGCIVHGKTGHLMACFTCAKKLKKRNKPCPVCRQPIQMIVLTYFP
UPR XBP1 act = activators of adaptive arm of unfolded protein response (XBP1). CHO-XBP1 luciferase reporter, IRE1-XBP1 UPR activation, luminescence; percent of tunicamycin response, DMSO as zero. activation, % at 20 µM. actives 0.33% (n = 330,000);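 active means versus positive control, 20 µM dose yields 30% or more activation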
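Assay system: CHO-XBP1 luciferase reporter cells; Schedule: 6 h treatment, 37 °C; Detection: glow luminescence from Steady-Glo reagent; Benchmarks: high control tunicamycin 10 µg/mL final, low control DMSO vehicle only.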
CSC inhib = blocks cancer stem cells; cancer stem cell-like cells viability, luminescence; inhibition, % at 7.5 µM; actives 1.1% (n = 300,000); AID 2717; in the data active means inhibition above about 75%; inconclusive means no clear call, values can overlap the other calls; tested in HMLE shEcad cells
UPR CHOP act = activators of apoptotic arm of unfolded protein response (CHOP); CHO-CHOP luciferase reporter, UPR activation, luminescence; percent of tunicamycin response over DMSO baseline; activation, % at 10 µM; actives 0.34% (n = 330,000); AID 449763;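 active means at 10 µM dose, activation of 40% or more, normalized to positive control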
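Test system: CHO-CHOP cells, stable luciferase reporter of PERK-eIF2a-CHOP signalling | Quantity: 500 CHO-CHOP cells per well | Buffer or medium: F12 plus 10% serum | Compound dosing: 10 µM single point, 0.5% DMSO | Schedule: 6 h compound treatment, 37 °C | Signal: Luciferase luminescence | Control set: Tunicamycin high control, DMSO low control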
Mdm2 MdmX conf = human Mdm2/MdmX binding inhibition, confirmed. actives 55% (n = 10,000). shares compounds with Mdm2-MdmX inh. luminescent assay. AID 489028. inhibition, % at 8 µM; in the data active means inhibition above about 40%
Full FLuc ctr = inhibits full-length luciferase, flagging false Mdm2/MdmX hits | shares compounds with Mdm2-MdmX inh | SaOS-2 full-length luciferase counterscreen, luminescence | inhibition, % at 8 µM | actives 77% (n = 6,200);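 active means mean inhibition at 8 µM reaching about 37%, which flags the compound as non-specific, limit read from the data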;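 further: p53-null SaOS-2 cells with luciferase driven by a doxycycline-inducible promoter; compound on cells about two nights before reading with doxycycline added after day one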
Of the large screens only hits and unclear results are named; the others gave an inactive call (follow-up assays come after a bar, where shown).

Cc1ccc(N2C(=O)c3cccc4c(N5CCN(C)CC5)ccc(c34)C2=O)c2cccnc12	Mdm2-MdmX inh 66 | Mdm2 MdmX conf 65 | Full FLuc ctr 57
Cc1ccc(NC(=O)Cc2nc(CSc3nnc(-c4ccc5c(c4)OCO5)o3)cs2)cc1	none
O=C(COC(=O)c1n[nH]c2ccccc12)NC(=O)NC12CC3CC(CC(C3)C1)C2	Mdm2-MdmX inh 53.9 | Mdm2 MdmX conf inactive | Full FLuc ctr 71.9
O=C(O)C(c1ccccc1)N1C(=O)/C(=C/c2cccs2)SC1=S (stereo not drawn)	none
Nc1ncn([C@@H]2O[C@H](CO)[C@@H](O)[C@H]2O)c(=O)n1	Mdm2-MdmX inh 52 | Mdm2 MdmX conf 50 | Full FLuc ctr 59
NC(=O)C1CCN(C(=O)c2cccc(S(=O)(=O)N3CCc4ccccc4C3)c2)CC1	none (no result: Beta apoptosis)
Cc1cc(C)cc(NC(=O)c2cc(C)n(Cc3cccs3)c2C)c1	none
CCN1CCN(c2cc(C)c3cc(NC(=O)c4ccc5c(c4)OCO5)ccc3n2)CC1	Mdm2-MdmX inh 71 | Mdm2 MdmX conf 50 | Full FLuc ctr 84
CN(C)/C=C/C(=O)c1ccc(Br)s1	none
CCc1ccc(NC(=O)NCC2CCN(Cc3cccc(Cl)c3)CC2)cc1	none
CCOC(=O)NC(=O)/C(C#N)=N\Nc1cccc(Cl)c1	Mdm2-MdmX inh 59 | Mdm2 MdmX conf 64 | Full FLuc ctr 58
Cc1cc(-n2c(C)cc(C(=S)N3CCOCC3)c2C)ccc1Br	none
O=C(Nc1ccc(Oc2ccccc2)nc1)C1CCCCN1Cc1ccco1 (stereo not drawn)	Mdm2-MdmX inh 65.1 | Mdm2 MdmX conf 75.8 | Full FLuc ctr 68.2
Cc1ccc(-c2nc(C=Nc3ccc(O)cc3)c(O)o2)cc1	none (no result: Beta apoptosis, Mdm2-MdmX inh, UPR XBP1 act, CSC inhib, UPR CHOP act)
O=C(CSc1nnc(-c2ccccc2)c(-c2ccccc2)n1)NCc1ccco1	none
CCOc1ccccc1NC(=O)CN(c1ccc(OC)cc1)S(=O)(=O)c1c(C)noc1C	Mdm2-MdmX inh 58.5 | Mdm2 MdmX conf 56.5 | Full FLuc ctr 60.0
CCc1ccc(-c2cc(C)no2)cc1S(=O)(=O)N1CCN(c2ccccc2)CC1	Mdm2-MdmX inh 59.5 | Mdm2 MdmX conf 43.1 | Full FLuc ctr 46.6
COc1ccc(CN2CCC(N(CCc3ccccc3)Cc3ccccc3)CC2)c(OC)c1	T cruzi inh 60.5, Mdm2-MdmX inh 86.2, CSC inhib inconclusive | Mdm2 MdmX conf inactive
COc1ccc(NC(=O)CN(C)C(=O)CCNS(=O)(=O)c2ccc(Br)cc2)cc1	none (no result: CSC inhib)
CC(C)N(C(=O)[C@H]1C[C@H](CC(=O)NCc2cccc(C(F)(F)F)c2)C(=O)N2CCc3c([nH]c4cc(-c5ccco5)ccc34)[C@]12C)C(C)C	Mdm2-MdmX inh 77 (no result: T cruzi inh, Beta apoptosis, CSC inhib) | Mdm2 MdmX conf inactive
C/C(=N\NS(=O)(=O)c1ccccc1)c1cc(Cl)cc(Cl)c1O	none
Nc1c(C(=O)Nc2ccc(F)cc2)sc(=S)n1-c1ccccc1F	Mdm2-MdmX inh 71.6 | Mdm2 MdmX conf inactive
Cn1c(=NC(=O)C2=NNC(=O)CC2)sc2ccccc21	none
Cc1nc(SCC(=O)NCC2CCCO2)c2c3c(sc2n1)CCC3 (stereo not drawn)	none
CC[C@@]1(C(=O)OC)N[C@H](CN(C)C(=O)c2ccc(C(C)(C)C)cc2)[C@@H]2C(=O)N(Cc3ccccc3)C(=O)[C@@H]21	none (no result: T cruzi inh, Beta apoptosis, CSC inhib)
COc1cccc(-c2sc3ccccc3c2-c2ccc(OCCN3CCCC3)cc2)c1	Mdm2-MdmX inh 100, CSC inhib 104 (no result: T cruzi inh) | Mdm2 MdmX conf inactive
O=C(CCC1CCCC1)N1CCN(C(=O)c2cccnc2)CC1	none
C/C(=N\NC(=O)c1nnn(-c2nonc2N)c1CSc1ccccc1)c1ccc2c(c1)OCO2	Mdm2-MdmX inh 54.0 (no result: CSC inhib) | Mdm2 MdmX conf inactive
Cc1cccc(NC(=S)N(CCCN2CCCC2)Cc2cccn2Cc2ccc(Cl)cc2)c1	Mdm2-MdmX inh 53.9 | Mdm2 MdmX conf inactive | Full FLuc ctr inactive
O=[N+]([O-])c1nn(-c2ccc3c(c2)OCCO3)n(O)c1=NCc1ccc(F)cc1Cl	none
Cn1cc(C(=O)N/N=C/c2c(O)ccc3ccccc23)ccc1=O	Beta apoptosis 92.8, Mdm2-MdmX inh 78.8, CSC inhib 94.4 | Mdm2 MdmX conf 71.8 | Full FLuc ctr inactive
Cc1ccc(NC(=O)C2CCN(S(=O)(=O)c3ccc4ccccc4c3)CC2)nc1	none (no result: T cruzi inh, Beta apoptosis, CSC inhib)
C/C(=N\NC(=O)c1ccc(O)cc1)c1cccc(NC(=O)c2ccc(Cl)cc2)c1	Mdm2-MdmX inh 58 | Mdm2 MdmX conf inactive
COc1ccc(S(=O)(=O)NCc2ccccn2)cc1NC(=O)c1ccccc1C	Mdm2-MdmX inh 52.3 (no result: Beta apoptosis) | Mdm2 MdmX conf 70.8 | Full FLuc ctr 63.3
CCOc1ccc(S(=O)(=O)NCc2cccnc2)cc1NC(=O)c1ccccc1F	Mdm2-MdmX inh 58.9 | Mdm2 MdmX conf 57.1 | Full FLuc ctr 52.9
COc1ccc(C(=O)Nc2cccc(/C(C)=N/NC(=O)c3ccc([N+](=O)[O-])c(C)c3)c2)cc1OC	Mdm2-MdmX inh 56 | Mdm2 MdmX conf inactive
Cc1nnsc1C(=O)N1CCC(CO)(Cc2ccccc2Cl)CC1	none
O=S(=O)(c1ccccc1C(F)(F)F)N1CCN(c2ncnc3sccc23)CC1	none (no result: T cruzi inh)
Nc1c(C(=O)NC2CCCC2)c2nc3ccccc3nc2n1/N=C/c1cccnc1	Mdm2-MdmX inh 51 | Mdm2 MdmX conf inactive
Cc1cc(C(=O)NC2CCCc3c2cnn3-c2ccc(C)c(C)c2)no1 (stereo not drawn)	none
Cc1c(C(=O)NCc2ccc3c(c2)OCO3)oc2ccc(Br)cc12	Mdm2-MdmX inh 73 | Mdm2 MdmX conf inactive
COc1cc(-c2nc(C(=O)NCC3CCCO3)cc3c2[nH]c2ccccc23)cc(OC)c1OC (stereo not drawn)	Mdm2-MdmX inh 85.8 | Mdm2 MdmX conf 54.5 | Full FLuc ctr 56.1
O=C1C(=O)c2ccc(-c3ccccc3)cc2-c2ccccc21	T cruzi inh inconclusive, Beta apoptosis 97.9, Mdm2-MdmX inh 84.1, CSC inhib 130.8 | Mdm2 MdmX conf 100.2 | Full FLuc ctr 52.0
O=C(N/N=C/c1ccc(Sc2nc3ccccc3s2)c([N+](=O)[O-])c1)c1ccccn1	Mdm2-MdmX inh 74 | Mdm2 MdmX conf 52 | Full FLuc ctr 55
CC(NC(=O)CN1CCN(CC(=O)Nc2ccccc2Cl)CC1)c1ccc(Br)cc1 (stereo not drawn)	none (no result: T cruzi inh, Beta apoptosis, CSC inhib)
CCn1c(=O)c2cc(C(=O)Nc3ccccc3OC)sc2c2ccccc21	Mdm2-MdmX inh 61 | Mdm2 MdmX conf inactive | Full FLuc ctr 73
O=C1NC[C@@H](c2ccccc2)OC(=O)[C@H](Cc2ccc(F)cc2)C/C=C\C[C@H]1CC(=O)N(CCO)Cc1ccccc1	none (no result: T cruzi inh, CSC inhib)
